Measurements collected from several papers.
Each line is one published result; the experiments were not run side by side. pIC50, pKi: −log10 of the molar value.
UGT2B7: UDP-glucuronosyltransferase 2B7 (UGT2B7, Homo sapiens, UniProt P16662)
KCNH2: Voltage-gated inwardly rectifying potassium channel KCNH2 (KCNH2, Homo sapiens, UniProt Q12809)

CON=C(N)c1ccc(-c2ccc(-c3ccc(C(N)=NOC)cc3)o2)cc1
Km (Cytochrome P450 4F2 (Homo sapiens, UniProt P78329); enzyme activity, substrate): 0.7 µM

CN(CCC(=O)O)C(=O)c1ccc2c(c1)CC[C@@H]1[C@@H]2CC[C@]2(C)C(c3cncc(F)c3)=CC[C@@H]12
pIC50 (UGT2B7; enzyme activity, inhibitor): < 4.52

O=c1c2ccccc2c(Cc2ccc(Cl)cc2)nn1C1CCCNCC1 (centres unmarked)
inhibition (KCNH2; ion current, inhibitor, patch clamp; HEK293; 10 µM): 97%

C=C1CCC2C(C)(CO)C(=O)CCC2(C)C1CCC1=CCOC1=O (centres unmarked)
pKi (UGT2B7; enzyme activity, inhibitor): 5.38

CC(=O)c1cc(C(=O)N[C@@H](C)Cn2ccc(-c3ccc(C#N)c(Cl)c3)n2)[nH]n1
pIC50 (UGT2B7; enzyme activity, inhibitor; human, liver microsomes): < 4.30

C=C1CC[C@@H]2[C@](C)(CO)[C@H](O)CC[C@@]2(C)[C@@H]1CCC1=CCOC1=O
inhibition (UGT2B7; enzyme activity, inhibitor; 100 µM, pH 7.4): 95%

C[C@@H](Cn1ccc(-c2ccc(C#N)c(Cl)c2)n1)NC(=O)c1cc([C@@H](C)O)[nH]n1
pIC50 (UGT2B7; enzyme activity, inhibitor; human, liver microsomes): < 4.00

CNC(=O)[C@@]12C[C@@H]1[C@@H](n1cnc3c(NCCc4ccc(O)c(OC)c4)nc(C#Cc4ccco4)nc31)[C@H](O)[C@@H]2O
inhibition (KCNH2; ion current, inhibitor; 10 µM): > 50%

CC(C)=CCCC(C)c1ccc(C)cc1 (centres unmarked)
pIC50 (UGT2B7; enzyme activity, inhibitor): < 3.70

C=C1CC[C@@H]2[C@](C)(CO[C@@H]3O[C@H](CO)[C@@H](O)[C@H](O)[C@H]3O)CCC[C@@]2(C)[C@@H]1CCC1=CCOC1=O
inhibition (UGT2B7; enzyme activity, inhibitor; 100 µM, pH 7.4): 42%

O=C(Nc1cccc(C(F)(F)F)c1)N1CCN(c2cccc(C(F)(F)F)c2)CC1
inhibition (KCNH2; ion current, inhibitor, patch clamp; HEK293; 10 µM): 85%
